As usually defined, the pIC50 is the negative decadic logarithm of the IC50, by convention in mol/L. Read a low pIC50 as a large IC50. One may read the IC50 as the concentration needed to halve the response being measured. Low readings indicate greater potency in that assay, high ones weaker potency in that assay.

Structures are written as SMILES.

One assay in a line: Inhibition of HIV-1 gp120-CD4 (unknown origin) interaction. Further details: species or system Human immunodeficiency virus 1. The method in brief:
(§1)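 Capture ELISA for gp120–CD4 binding. Compounds diluted in diluent buffer over 0.1–1000 ng/ml and added with positive reference CD4 (1000 ng/ml). The CD4 standard ran in twofold dilutions from 1000 to 0.5 ng/ml. Incubation 1 h at room temperature, three washes, then conjugate at 1:100 for 1 h. TMB for 10 min, reaction stopped, absorbance read at 450 nm; IC50 derived.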
The molecule `C[C@H]1CN(C(=O)c2ccn(C)n2)CCN1S(=O)(=O)c1c[nH]c2ncccc12` showed a pIC50 of 5.62. With `Cc1csc(C(=O)N2CCN(S(=O)(=O)c3c[nH]c4ncccc34)[C@@H](C)C2)c1`, the pIC50 came to 5.721. `C[C@H]1CN(C(=O)c2csc(N)n2)CCN1S(=O)(=O)c1c[nH]c2ncccc12` yielded a pIC50 of 6.284. Still for that read-out and setting: with `C[C@@H]1CN(C(=O)c2ccccc2)CCN1S(=O)(=O)c1c[nH]c2c(-n3nccn3)ccc(F)c12` the figure was 6.699. Molecule `C[C@H]1CN(C(=O)c2ccccc2)CCN1S(=O)(=O)c1c[nH]c2ccc(F)cc12` showed a pIC50 of 5.444. `C[C@H]1CN(C(=O)c2ccccc2)CCN1S(=O)(=O)c1c[nH]c2ncccc12` had a pIC50 of 6.066.

`O=C(C(=O)N1CCN(C(=O)c2ccccc2)CC1)c1c[nH]c2ncccc12` returned a pIC50 of 6.284. Still for that read-out and setting: under `COc1ncc(OC)c2c(C(=O)C(=O)N3CCN(C(=O)c4ccccc4)CC3)c[nH]c12` stands 7.588; under `C[C@H]1CN(C(=O)c2cnccn2)CCN1S(=O)(=O)c1c[nH]c2ncccc12`, 5.041. Same read-out and setting: under `C[C@H]1CN(C(=O)c2ccccc2)CCN1S(=O)(=O)c1c[nH]c2c(-n3nccn3)ncc(F)c12` stands 6.208; under `C[C@H]1CN(C(=O)c2ccccc2)CCN1S(=O)(=O)c1c[nH]c2c(-n3ccnc3)ncc(F)c12`, 7.444. The molecule `C[C@H]1CN(C(=O)c2ccccc2)CCN1C(=O)C(=O)c1c[nH]c2ncccc12` gave a pIC50 of 7.523. The pIC50 values of the last two molecules are within 0.2 log units of each other. On the same count and under the same terms, with `C[C@H]1CN(C(=O)c2ccccn2)CCN1S(=O)(=O)c1c[nH]c2ncccc12` the figure was 5.481; with `C[C@H]1CN(C(=O)c2ccccc2)CCN1S(=O)(=O)c1c[nH]c2ccccc12`, 6.367; with `C[C@H]1CN(C(=O)c2ccccc2)CCN1S(=O)(=O)c1c[nH]c2c(-n3ccnc3)nccc12`, 7.097. Still for that read-out and setting: with `COc1cc[nH]c2ncc(C(=O)C(=O)N3CCN(C(=O)c4ccccc4)C[C@@H]3C)c1-2` the figure was 8.097; with `Cc1ccc(C(=O)N2CCN(S(=O)(=O)c3c[nH]c4ncccc34)[C@@H](C)C2)s1`, 5.638; with `C[C@@H]1CN(S(=O)(=O)c2c[nH]c3ncccc23)CCN1C(=O)c1ccccc1`, 4.886. As to `C[C@H]1CN(C(=O)c2ccccc2)CCN1S(=O)(=O)c1c[nH]c2cccc(F)c12`, the pIC50 is given as 6.699.

The molecule `C[C@H]1CN(C(=O)c2ccccc2)CCN1S(=O)(=O)c1c[nH]c2c(-n3ccnn3)ccc(F)c12` showed a pIC50 of 6.824. The molecule `C[C@H]1CN(C(=O)c2ccccc2)CCN1S(=O)(=O)c1c[nH]c2c(F)c(F)c(F)c(F)c12` had a pIC50 of 5.328. In turn, `C[C@H]1CN(C(=O)c2csc(Br)n2)CCN1S(=O)(=O)c1c[nH]c2ncccc12` gave a pIC50 of 6.377. In turn, `COc1cccc2[nH]cc(S(=O)(=O)N3CCN(C(=O)c4ccccc4)C[C@@H]3C)c12` returned a pIC50 of 5.372. As for `COc1ncc(OC)c2c(C(=O)C(=O)N3CCN(C(=O)c4ccccc4)C[C@@H]3C)c[nH]c12`, the pIC50 is 8.301. In turn, `C[C@H]1CN(C(=O)c2cc3ccccc3o2)CCN1S(=O)(=O)c1c[nH]c2ncccc12` displayed a pIC50 of 5.523.

For the molecule `C[C@H]1CN(C(=O)c2ccccc2)CCN1S(=O)(=O)c1c[nH]c2c(F)ccc(F)c12`, the pIC50 was determined as 6.432. The molecule `C[C@H]1CN(C(=O)c2ccccc2)CCN1S(=O)(=O)c1c[nH]c2c(-n3cncn3)ccc(F)c12` returned a pIC50 of 6.301. Regarding `O=C(c1ccccc1)N1CCN(S(=O)(=O)c2c[nH]c3ncccc23)CC1`, the pIC50 is 4.657. As for `CC[C@H]1CN(C(=O)c2ccccc2)CCN1S(=O)(=O)c1c[nH]c2ncccc12`, the pIC50 amounted to 4.796. As for `C[C@H]1CN(C(=O)c2ccccc2)CCN1S(=O)(=O)c1c[nH]c2c(-n3cncn3)nccc12`, the pIC50 is on record as 6.824.

A short description of a further assay: Inhibition of HIV1 gp120-CD4 (unknown origin) interaction after 1 hr by ELISA. Further details: species or system Human immunodeficiency virus 1. The essentials: as §1
Take `O=C(Nc1ccc(Cc2nc3ccccc3[nH]2)cc1)Nc1ccc(Cc2nc3ccccc3[nH]2)cc1`: the IC50 was found to be 197 nM.

For `S=C(Nc1ccc(Cc2nc3ccccc3[nH]2)cc1)Nc1ccc(Cc2nc3ccccc3[nH]2)cc1`, the IC50 was 149 nM.

Molecule `O=C(NCc1nc2ccccc2[nH]1)NCc1nc2ccccc2[nH]1` had an IC50 of 247 nM.

Turning to `S=C(Nc1ccc(-c2nc3ccccc3[nH]2)cc1)Nc1ccc(-c2nc3ccccc3[nH]2)cc1`, the midpoint of inhibition, the IC50, lay at 126 nM. `O=C(Nc1ccc(-c2nc3ccccc3[nH]2)cc1)Nc1ccc(-c2nc3ccccc3[nH]2)cc1` displayed an IC50 of 188 nM. In the case of `S=C(NCc1nc2ccccc2[nH]1)NCc1nc2ccccc2[nH]1`, 13 nM corresponded to half-maximal inhibition (IC50).
